Laboratory results as given in ChEMBL document CHEMBL4373647, “Design, synthesis, and antimicrobial evaluation of 1,4-dihydroindeno[1,2-c]pyrazole tethered carbohydrazide hybrids: exploring their in silico ADMET, ergosterol inhibition and ROS inducing potential” (Medchemcomm, 2019).
≈ marks a conversion by molar mass, not a printed value. Calls of active or inactive are those of the source. The calls are words filed in the database; no cut-off is given here.

Tests used:
Type in all cases: functional
Pseudomonas aeruginosa [1] = assay: Antibacterial activity against Pseudomonas aeruginosa MTCC 2453 assessed as inhibition of bacterial growth incubated for 24 hrs by agar well diffusion method; details: MTCC 2453, 24 h
Method in brief: (§1)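 Strains from MTCC; inoculum at 0.5 McFarland spread on Mueller-Hinton agar; 6 mm wells loaded with compound over 125–0.97 µg/mL; ciprofloxacin positive control (same range), DMSO negative control. Plates held 24 h at 37 °C; MIC taken as lowest concentration giving a clear inhibition zone. Triplicate runs, mean MIC reported.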

Staphylococcus aureus [2] = assay: Antibacterial activity against Staphylococcus aureus MTCC 96 assessed as inhibition of bacterial growth incubated for 24 hrs by agar well diffusion method; details: MTCC 96, 24 h; method in brief: as §1
Bacillus subtilis [3] = assay: Antibacterial activity against Bacillus subtilis MTCC 121 assessed as inhibition of bacterial growth incubated for 24 hrs by agar well diffusion method; details: MTCC 121, 24 h; method in brief: as §1
Candida albicans = assay: Antifungal activity against Candida albicans MTCC 3017 assessed as inhibition of fungal growth incubated for 24 hrs by agar well diffusion method
Method in brief: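 Candida strains from MTCC, pre-cultured and spread on Mueller Hinton agar. Wells received compound dissolved in 10% DMSO, 125–0.97 µg/mL; miconazole standard over the same range, DMSO negative control. After 24 h at 37 °C, MIC was read as the lowest concentration giving an inhibition zone. Duplicate experiments, means given.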

Escherichia coli [4] = assay: Antibacterial activity against Escherichia coli MTCC 739 assessed as inhibition of bacterial growth incubated for 24 hrs by agar well diffusion method; details: MTCC 739, 24 h; method in brief: as §1
Staphylococcus aureus [5] = assay: Antibacterial activity against Staphylococcus aureus MLS-16 MTCC 2940 assessed as inhibition of bacterial growth incubated for 24 hrs by agar well diffusion method; details: MLS-16 MTCC 2940, 24 h; method in brief: as §1
Raoultella planticola [6] = assay: Antibacterial activity against Klebsiella planticola MTCC 530 assessed as inhibition of bacterial growth incubated for 24 hrs by agar well diffusion method; details: MTCC 530, 24 h; method in brief: as §1
Micrococcus luteus [7] = assay: Antibacterial activity against Micrococcus luteus MTCC 2470 assessed as inhibition of bacterial growth incubated for 24 hrs by agar well diffusion method; details: MTCC 2470, 24 h; method in brief: as §1
Escherichia coli [8] = assay: Bactericidal activity against Escherichia coli MTCC 739 assessed as bacterial killing incubated for 24 hrs; details: MTCC 739, 24 h
Method in brief: (§2)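 Broth tube assay: compound at 0–125 µg/mL in Mueller Hinton broth, overnight culture added to 0.5 McFarland (1.5 × 10^8 cfu/mL), held 24 h at 37 °C. 10 µL from each tube plated on Mueller Hinton agar. MBC is the lowest concentration that kills the strain. Duplicates, means reported.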

Staphylococcus aureus [9] = assay: Bactericidal activity against Staphylococcus aureus MTCC 96 assessed as bacterial killing incubated for 24 hrs; details: MTCC 96, 24 h; method in brief: as §2
Micrococcus luteus [10] = assay: Bactericidal activity against Micrococcus luteus MTCC 2470 assessed as bacterial killing incubated for 24 hrs; details: MTCC 2470, 24 h; method in brief: as §2
Bacillus subtilis [11] = assay: Bactericidal activity against Bacillus subtilis MTCC 121 assessed as bacterial killing incubated for 24 hrs; details: MTCC 121, 24 h; method in brief: as §2
Staphylococcus aureus [12] = assay: Bactericidal activity against Staphylococcus aureus MLS-16 MTCC 2940 assessed as bacterial killing incubated for 24 hrs; details: MLS-16 MTCC 2940, 24 h; method in brief: as §2
Raoultella planticola [13] = assay: Bactericidal activity against Klebsiella planticola MTCC 530 assessed as bacterial killing incubated for 24 hrs; details: MTCC 530, 24 h; method in brief: as §2
Pseudomonas aeruginosa [14] = assay: Bactericidal activity against Pseudomonas aeruginosa MTCC 2453 assessed as bacterial killing incubated for 24 hrs; details: MTCC 2453, 24 h; method in brief: as §2

SMILES | MIC (Pseudomonas aeruginosa [1]) [µg/mL] | MIC (Staphylococcus aureus [2]) [µg/mL] | MIC (Bacillus subtilis [3]) [µg/mL] | MIC (Candida albicans; MTCC 3017, 24 h) [µg/mL] | MIC (Escherichia coli [4]) [µg/mL] | MIC (Staphylococcus aureus [5]) [µg/mL] | MIC (Raoultella planticola [6]) [µg/mL] | MIC (Micrococcus luteus [7]) [µg/mL] | MBC (Escherichia coli [8]) [µg/mL] | MIC (Candida albicans) | MBC (Staphylococcus aureus [9]) [µg/mL] | MBC (Micrococcus luteus [10]) [µg/mL] | MBC (Bacillus subtilis [11]) [µg/mL] | MBC (Staphylococcus aureus [12]) [µg/mL] | MBC (Raoultella planticola [13]) [µg/mL] | MBC (Pseudomonas aeruginosa [14]) [µg/mL]
COc1ccc2c(c1)Cc1c(C(=O)N/N=C/c3ccc(OC)c(OC)c3)n[nH]c1-2 | > 125 | 3.9 (≈ 9.94 µM) | 7.8 (≈ 19.9 µM) | > 125 | > 125 | 7.8 (≈ 19.9 µM) | > 125 | 3.9 (≈ 9.94 µM) |  |  |  |  |  |  |  | 
COc1ccc(/C=N/NC(=O)c2n[nH]c3c2Cc2cc(F)ccc2-3)cc1OC | > 125 | > 125 | > 125 | > 125 | > 125 | 3.9 (≈ 10.3 µM) | > 125 | > 125 |  |  |  |  |  |  |  | 
O=C(N/N=C/c1ccc(Cl)cc1)c1n[nH]c2c1Cc1cc(F)ccc1-2 | > 125 | 15.6 (≈ 44 µM) | 7.8 (≈ 22 µM) | > 125 | > 125 | 15.6 (≈ 44 µM) | > 125 | > 125 |  |  |  |  |  |  |  | 
COc1cc(/C=N/NC(=O)c2n[nH]c3c2Cc2cc(F)ccc2-3)cc(OC)c1OC | 7.8 (≈ 19 µM) | 3.9 (≈ 9.5 µM) | 3.9 (≈ 9.5 µM) | > 125 | 3.9 (≈ 9.5 µM) | 7.8 (≈ 19 µM) | 7.8 (≈ 19 µM) | 7.8 (≈ 19 µM) |  |  |  |  |  |  |  | 
O=C(N/N=C/c1ccc(Br)cc1)c1n[nH]c2c1Cc1ccccc1-2 | > 125 | 15.6 (≈ 40.9 µM) | 15.6 (≈ 40.9 µM) | > 125 | > 125 | 15.6 (≈ 40.9 µM) | > 125 | > 125 |  |  |  |  |  |  |  | 
O=C(O)c1cn(C2CC2)c2cc(N3CCNCC3)c(F)cc2c1=O [CIPROFLOXACIN] | 0.9 (≈ 2.72 µM) | 0.9 (≈ 2.72 µM) | 0.9 (≈ 2.72 µM) |  | 0.9 (≈ 2.72 µM) | 0.9 (≈ 2.72 µM) | 0.9 (≈ 2.72 µM) | 0.9 (≈ 2.72 µM) | 1.9 (≈ 5.73 µM) | inactive | 1.9 (≈ 5.73 µM) | 1.9 (≈ 5.73 µM) | 1.9 (≈ 5.73 µM) | 1.9 (≈ 5.73 µM) | 1.9 (≈ 5.73 µM) | 1.9 (≈ 5.73 µM)
COc1ccc2c(c1)Cc1c(C(=O)N/N=C/c3ccc(O)cc3)n[nH]c1-2 | > 125 | 7.8 (≈ 22.4 µM) | 7.8 (≈ 22.4 µM) | > 125 | > 125 | 7.8 (≈ 22.4 µM) | > 125 | 3.9 (≈ 11.2 µM) |  |  |  |  |  |  |  | 
COc1ccc2c(c1)Cc1c(C(=O)N/N=C/c3ccc(Cl)cc3)n[nH]c1-2 | > 125 | 3.9 (≈ 10.6 µM) | 7.8 (≈ 21.3 µM) | > 125 | 3.9 (≈ 10.6 µM) | 7.8 (≈ 21.3 µM) | > 125 | 3.9 (≈ 10.6 µM) |  |  |  |  |  |  |  | 
O=C(N/N=C/c1ccc(Br)cc1)c1n[nH]c2c1Cc1cc(F)ccc1-2 | > 125 | 7.8 (≈ 19.5 µM) | 7.8 (≈ 19.5 µM) | > 125 | > 125 | 15.6 (≈ 39.1 µM) | > 125 | > 125 |  |  |  |  |  |  |  | 
O=C(N/N=C/c1ccc(Cl)cc1)c1n[nH]c2c1Cc1ccccc1-2 | > 125 | 3.9 (≈ 11.6 µM) | 7.8 (≈ 23.2 µM) | > 125 | 7.8 (≈ 23.2 µM) | 3.9 (≈ 11.6 µM) | > 125 | > 125 |  |  |  |  |  |  |  | 
COc1ccc2c(c1)Cc1c(C(=O)N/N=C/c3ccc(Br)cc3)n[nH]c1-2 | > 125 | > 125 | > 125 | > 125 | > 125 | > 125 | > 125 | > 125 |  |  |  |  |  |  |  | 
COc1cc(/C=N/NC(=O)c2n[nH]c3c2Cc2cc(F)ccc2-3)ccc1O | > 125 | > 125 | > 125 | 31.2 (≈ 85.2 µM) | > 125 | 3.9 (≈ 10.6 µM) | > 125 | > 125 |  |  |  |  |  |  |  | 
O=C(N/N=C/c1c(F)cc(F)cc1F)c1n[nH]c2c1Cc1cc(F)ccc1-2 | > 125 | 7.8 (≈ 20.8 µM) | 7.8 (≈ 20.8 µM) | 31.2 (≈ 83.4 µM) | > 125 | 3.9 (≈ 10.4 µM) | > 125 | > 125 |  |  |  |  |  |  |  | 
COc1ccc2c(c1)Cc1c(C(=O)N/N=C/c3cc(OC)c(OC)c(OC)c3)n[nH]c1-2 | > 125 | 15.6 (≈ 36.9 µM) | 3.9 (≈ 9.23 µM) | > 125 | > 125 | 7.8 (≈ 18.5 µM) | > 125 | 3.9 (≈ 9.23 µM) |  |  |  |  |  |  |  | 
COc1ccc(/C=N/NC(=O)c2n[nH]c3c2Cc2ccccc2-3)cc1OC | > 125 | > 125 | > 125 | > 125 | > 125 | > 125 | > 125 | > 125 |  |  |  |  |  |  |  | 
O=C(N/N=C/c1c(F)cc(F)cc1F)c1n[nH]c2c1Cc1ccccc1-2 | > 125 | > 125 | 15.6 (≈ 43.8 µM) | > 125 | > 125 | > 125 | > 125 | > 125 |  |  |  |  |  |  |  | 
COc1cc(/C=N/NC(=O)c2n[nH]c3c2Cc2ccccc2-3)cc(OC)c1OC | > 125 | 15.6 (≈ 39.8 µM) | 7.8 (≈ 19.9 µM) | > 125 | > 125 | 15.6 (≈ 39.8 µM) | > 125 | > 125 |  |  |  |  |  |  |  | 
